Screens (PubChem BioAssay)
Only some compounds are listed: those with a hit (about 3.9% of all), similar ones and a draw of the others.
Rad51 HR inh = human RAD51 strand exchange inhibitors, primary screen, biochemical, fluorescence; DNA repair protein RAD51 homolog 1 (Homo sapiens), Q06609; hRad51 DNA strand exchange, fluorescence dequenching; inhibition, % at 10 µM; actives 0.085% (n = 200,000); AID 1385, 2008;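 active means inhibition above 40% at the single screening dose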;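 further: 0% = DMSO control wells and 100% = blanks with heterologous ssDNA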
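Test system: preformed human Rad51 ssDNA filaments. Compound dosing: single dose, 10 µM final compound. Incubation: filaments 15 min 37 °C, then compound 30 min. Technique: FRET fluorescence dequenching, excitation 485 nm, emission 520 nm. Read-out basis: percent inhibition from fluorescence, normalised to plate control and blank means. Benchmarks: plate controls and plate blanks.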
NF-kB neuron act = activators of NF-kB expression in neurons, primary screen, cell-based, HTS | human neuronal cells, NF-kB reporter expression; active compounds read high | fold change at 12.5 µM | actives 1.6% (n = 190,000) | AID 1239, 2008; in the data active means fold change above about 3.3
FLuc inhib CS = firefly luciferase enzyme inhibitors, primary screen, artefact control for luciferase-based inhibitor screens, biochemical, luminescence, ATPLite. actives 1.5% (n = 200,000). Luciferin 4-monooxygenase (Photinus pyralis), P08659. inhibition, % at 10 µM. 10 min;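 active means inhibition above about 50% when tested at 10 µM, limit read from the data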
Target sequence (P08659 whole entry, looked up): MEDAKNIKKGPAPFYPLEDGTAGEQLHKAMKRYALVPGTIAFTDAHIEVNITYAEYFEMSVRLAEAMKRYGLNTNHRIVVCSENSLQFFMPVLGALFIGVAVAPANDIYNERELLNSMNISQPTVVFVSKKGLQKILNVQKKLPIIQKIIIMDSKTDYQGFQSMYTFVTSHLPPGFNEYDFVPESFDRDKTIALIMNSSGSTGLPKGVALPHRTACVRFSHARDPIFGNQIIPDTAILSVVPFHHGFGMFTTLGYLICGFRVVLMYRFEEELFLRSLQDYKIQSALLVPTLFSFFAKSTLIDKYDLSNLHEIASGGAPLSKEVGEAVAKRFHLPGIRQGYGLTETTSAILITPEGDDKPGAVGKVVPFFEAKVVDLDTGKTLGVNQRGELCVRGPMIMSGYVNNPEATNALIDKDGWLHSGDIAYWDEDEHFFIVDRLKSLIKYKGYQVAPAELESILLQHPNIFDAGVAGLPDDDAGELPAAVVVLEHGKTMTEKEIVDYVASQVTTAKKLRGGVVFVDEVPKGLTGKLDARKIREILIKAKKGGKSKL
FLuc stim CS = FLuc activators, initial screening, artefact control for FLuc-dependent activation tests, biochemical, ATPlite luminescence | ATPlite luciferase biochemical, 10 min; 0 = ATP-free wells, 1 = DMSO control | activation factor at 10 µM | 200,000 tested, under 10 active;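 active means luciferase activation factor, scaled between plate controls, of at least 2 with compound at 10 µM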
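System: cell-free luciferase reagent; medium: PBS as buffer for the ATP substrate; doses: test compounds dosed from 2 mM stocks in 100% DMSO; incubation: 10 min, room temperature; measured by: luminescence from luciferase reaction; read-out: luciferase activation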
STAT1 act = STAT1 signaling activators, primary screen, cell-based, HTS, luciferase reporter | NIH 3T3 STAT1-luciferase reporter, IFN-gamma, luminescence; 100% = IFN-gamma alone, no compound | activation (% of control), % at 5.5 µM | actives 2.6% (n = 200,000) | AID 932, 2007;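 active means activation above the screen-wide mean activation plus 3 SD, cut at about 130% in these data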;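 further: raw ratio to IFN-gamma control signal so 100% means no change and 0% no light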
APP 5'UTR act = activators of APP 5'UTR luciferase reporter, primary screen, SH-SY5Y cells; SH-SY5Y APP 5'UTR luciferase reporter, luminescence; zero percent = DMSO vehicle wells; activation, % at 2 µM; actives 1% (n = 190,000);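 active means activation above a set limit, based on mean plus 3 SD of controls, cut at about 140% in these data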
Numbers without * were called inactive; . = no result given.

SMILES	Rad51 HR inh	NF-kB neuron act	FLuc inhib CS	FLuc stim CS	STAT1 act	APP 5'UTR act
CCOC(=O)c1cnc(Nc2nc3ccccc3o2)nc1CSC(=S)N(CC)CC	6	24*	-2	1	105	-41
O=C(/C=C/Nc1ccc([N+](=O)[O-])cc1)c1ccc(Br)cc1	-4	1.5	-6	1.1	106	37
O=C(c1ccccc1)n1ccc(-c2cnc(-c3ccccc3)s2)n1	-2	6*	24	0.8	123	141*
CCN1CCN(C(=O)c2cc3cc4cc(OC)ccc4nc3s2)CC1	.	1.4	3	1	107	10
Clc1ccc(N/N=C/c2ccncc2)cc1Cl	0	1.7	3	1	124	76
Cc1ccc(NC(=O)C2C(c3ccccc3)C=CC(c3ccccc3)C2C(=O)O)cc1 (centres undefined)	6	1.1	3	1	96	6
Cc1nnc(NC(=O)c2sc3ccccc3c2Cl)s1	1	3.3*	97*	0	78	65
Cc1cccc(-c2nsc(SCC(=O)NCC3CCCO3)n2)c1 (centres undefined)	4	1.4	19	0.8	104	-10
NC1=NC(=O)/C(=C/c2c(OS(=O)(=O)c3ccc(Cl)cc3)ccc3ccccc23)S1	-11	1	-8	1.1	95	4
O=C(OCC(=O)N1CCN(C(=O)c2ccco2)CC1)c1ccccc1C(=O)c1ccc(Cl)cc1	-5	1.2	-8	1.1	100	-1
CCOC(=O)/C(=C\c1ccc(OC(F)F)cc1)C1=Nn2c(nnc2-c2ccc(Cl)cc2)SC1	4	8.3*	-2	1	96	-34
O=C(OCC(=O)c1ccc[nH]1)c1ccccc1	2	1.7	3	1	138*	2
COc1cccc(-c2nnc(-c3ccc(C)o3)o2)c1	5	4.2*	86*	0.1	120	164*
CN1C(=O)/C(=C/C=C2\SCCN2C)N(C)C1=S	-95	5.3*	13	0.9	132*	75
Cc1ccc2nc(C)c3c(c2c1)SCC3	11	.	.	.	.	.
O=C(NNC(=O)c1ccc(NC(=O)c2ccccc2)cc1)c1ccccc1	4	1.1	-3	1	101	2
CN(C)c1ccc(/C=N/NC(=O)c2ccn(C)n2)cc1	14	.	.	.	.	.
O=c1oc2ccccc2cc1NCc1ccccc1O	-8	3.6*	4	1	102	80
Cn1cccc1C(=O)C(=O)Nc1cccc(Cl)c1Cl	0	3.6*	7	0.9	147*	35
NNC(=S)Nc1cccc(-c2n[nH]c(=S)o2)c1	10	.	.	.	.	.
O=C(O)c1cc2nc3c(c(C(F)(F)F)n2n1)CCCC3	21	1.2	-8	1.1	109	-6
Cc1oc(S(=O)(=O)N2CCOCC2)cc1C(=O)Nc1ccc(Cl)cc1	13	.	.	.	.	.
Oc1ccc(Nc2nc(-c3ccc(O)cc3)cs2)cc1	-2	2.6	15	0.8	97	62
O=C(c1cccs1)c1ccc(-c2cccs2)s1	-3	5.3*	78*	0.2	77	158*
OCC1CCCN(C(=S)Nc2ccc(Oc3ccccc3)cc2)C1 (centres undefined)	18	2.4	6	0.9	147*	69
SMILES	Rad51 HR inh	NF-kB neuron act	FLuc inhib CS	FLuc stim CS	STAT1 act	APP 5'UTR act
N#C/C(C(=O)c1ccccc1)=C1/CCCN1	0	1.1	2	1	100	-7
CCOC(=O)C1=NN(C(C)=O)C2(CC(=O)N(c3cccc(C)c3)C2=O)C1 (centres undefined)	-8	1.2	-6	1.1	96	-10
C=CCc1ccc(OCCn2cccc2C=O)c(OC)c1	.	1.7	-1	1	147*	40
CCOC(=O)CNC(=O)CSc1nc(C)cc(C)c1C#N	-14	1.2	0	1	88	-3
COc1ccc(C(=O)Nn2c(SCC(=O)N3CCC(C)CC3)nc3ccccc3c2=O)cc1	-10	0.82	75*	0.2	42	31
COc1ccc(NC(=O)Nc2ccccc2OC)cc1	0	2.5	46	0.5	114	32
Cc1c(C(=O)Nc2ccncc2)sc2nc(-c3ccccc3)cn12	3	0.47	-1	1	96	10
O=C(CSc1ccccn1)N/N=C/C=C/c1ccccc1	2	1.4	14	0.9	109	-3
Cn1cccc1/C=N/NC(=O)c1cccc(OC(F)(F)C(F)F)c1	19	1.2	20	0.8	96	14
CC(=O)c1sc(N/N=C2\CC3CC2C(C)C3(C)C)nc1C (centres undefined)	.	1.9	-4	1	131*	57
O=C(c1ccccc1F)N1CCN(c2ccc([N+](=O)[O-])c(N3CCOCC3)c2)CC1	-1	0.97	90*	0.1	104	-10
Cc1nn(Cc2ccc(F)cc2)c(C)c1NC(=O)CCCn1nc([N+](=O)[O-])cc1C	-6	1.1	-7	1.1	94	-21
Nc1cc(-c2ccc(Br)cc2)nc2cc(-c3ccccc3)nn12	-2	1.2	1	1	116	-3
Cc1ccc2nc(-c3ccc(SCC(=O)Nc4nnc(C)s4)nc3)[nH]c2c1	-1	2.3	56*	0.4	124	93
Cc1[nH]c2ccccc2c1/C=N/NC(=O)Nc1ccccc1	-8	1.1	0	1	131*	49
COc1ccc(CCC(=O)OCC(=O)Nc2ccccc2OC(F)F)cc1OC	2	1.1	-6	1.1	94	-8
c1ccc2oc(-c3csc(NCC4CCCO4)n3)cc2c1 (centres undefined)	-4	9.1*	48	0.5	148*	169*
Cc1[nH]c2ccccc2c1/C=N/NC(=O)CCC(=O)Nc1ccccc1	-5	0.92	-4	1	100	16
Cc1ccc2nc(-c3cccc(N)c3)[nH]c2c1	-1	4.8*	88*	0.1	93	98
COc1ccc(S(=O)(=O)NNC(=O)c2cc3cc4ccccc4nc3s2)cc1	6	1.3	5	0.9	98	6
C=C(C)COc1ccc2c3c(c(=O)oc2c1OCC(=C)C)CCC3	1	3.5*	-7	1.1	100	-12
O=C(/C=C/Nc1ccc(F)c(F)c1)c1ccc(Br)cc1	21	8.1*	17	0.8	141*	163*
CC(C)(C)c1csc(N/N=C/c2cccnc2)n1	7	3	28	0.7	150*	77
O=C1C=C(c2ccc3c(c2)OCO3)CCC1	12	.	.	.	.	.
Cc1ccc(C(=O)NCCc2csc(C)n2)cc1	-6	1.9	58*	0.4	110	26
